Shown are actives, neighbours in structure and some others; about 2% of the full set was active somewhere.
Beta2AR agonist: agonists of human beta-2 adrenergic receptor inducing internalization. P07550. Am2.2-beta2AR cells, FAP receptor internalization, flow cytometry. response, % (test concentration not listed). 0.43% of 340,000 active;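 active = response above a set limit, near 3 SD of response in nonfluorescent compounds, cut at about 42% in these data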
NTR1 agonist: agonists of human neurotensin receptor NTR1; P30989; NTR1-U2OS beta-arrestin-GFP spot imaging, agonist mode; activation, % at 20 µM; 0.17% of 330,000 active; AID 493036;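 active = activation at or above 40% of the spot to cytoplasm intensity ratio, with at least 20 cells analyzed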;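 note: 0% = DMSO without peptide and 100% = 100 nM NTR1 peptide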
GRK2 aptamer HTS: human GRK2 inhibition via aptamer displacement; P25098; 0.59% of 330,000 active; inhibition of aptamer binding, % at 10 µM; bead flow cytometry, FAM-aptamer displacement from GRK2;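 active = inhibition of aptamer binding above 40%, roughly 3 SD of noise, on plates passing a quality check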;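 note: median bead fluorescence of bound FAM aptamer so fluorescent compounds give negative values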
Target sequence (P25098 whole entry, looked up): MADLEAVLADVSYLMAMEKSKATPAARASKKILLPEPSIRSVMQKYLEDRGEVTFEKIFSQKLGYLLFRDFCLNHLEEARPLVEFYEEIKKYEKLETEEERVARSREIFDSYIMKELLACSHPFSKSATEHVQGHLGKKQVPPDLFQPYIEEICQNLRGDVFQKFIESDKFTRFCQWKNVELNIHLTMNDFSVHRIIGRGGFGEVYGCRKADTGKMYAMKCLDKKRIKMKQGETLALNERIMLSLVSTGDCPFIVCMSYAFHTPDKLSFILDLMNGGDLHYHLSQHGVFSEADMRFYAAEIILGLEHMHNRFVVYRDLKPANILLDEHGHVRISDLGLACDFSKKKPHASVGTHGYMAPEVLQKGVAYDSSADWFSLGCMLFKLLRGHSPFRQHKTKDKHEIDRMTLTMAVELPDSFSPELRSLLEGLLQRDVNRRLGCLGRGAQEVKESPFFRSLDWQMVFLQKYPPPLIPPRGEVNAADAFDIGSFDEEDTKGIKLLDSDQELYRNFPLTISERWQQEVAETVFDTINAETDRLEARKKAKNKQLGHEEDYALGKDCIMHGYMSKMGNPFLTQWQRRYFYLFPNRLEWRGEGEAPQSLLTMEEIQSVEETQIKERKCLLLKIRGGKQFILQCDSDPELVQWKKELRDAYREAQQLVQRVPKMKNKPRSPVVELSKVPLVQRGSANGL
Arrestin-AP2 inh: blocks beta-arrestin peptide binding to AP2 adaptin; FITC-arrestin peptide / GST-AP2 beads, flow cytometry; AP2 beta2 appendage carries R879A mutation; inhibition, % at 10 µM; 0.31% of 340,000 active; AID 504490;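 active = inhibition above a set limit, near 3 SD of compounds lacking own fluorescence, cut at about 54% in these data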;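 note: plate controls were DMSO wells for no effect and 5 µM unlabelled arrestin peptide for full effect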
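Material – GST-tagged AP2 beta2-adaptin appendage (R879A) on 4 µm glutathione beads · Probe or stimulus – fluorescein-tagged arrestin peptide at 50 nM final · Timing – 12 min plus 1 h, RT · Detection – bead flow cytometry, FITC channel · Read-out basis – inhibition as reduced fluorescein signal on beads, percent · Medium – PBS plus Tween 20 (0.05%) and BSA (0.1%)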
Lipid droplet: modulators of hepatic lipid droplet formation; AML12 mouse hepatocytes, oleate lipid droplets, BODIPY imaging; inhibition, % at 6.5 µM; 0.4% of 240,000 active;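 active = lipid droplet intensity inhibited by at least 50%, with more than 500 cells counted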
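Assay system: AML12 mouse liver cells | Compound: 6.5 µM single-point dosing | Schedule: Overnight exposure | Technique: Fluorescence imaging, 20x objective, two fields per well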
TAG inh: reduces triacylglycerol accumulation in H9c2 cells | inhibition, % at 12.5 µM | Nile Red lipid (TAG) fluorescence; cells loaded with 200 µM oleic acid | AID 651582 | 0.66% of 230,000 active;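 active = pattern-corrected inhibition of lipid staining of at least 50% with the nuclear-stain viability signal not falling by more than 50%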;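 note: 0% = DMSO wells and 100% = triacsin C control wells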
GRK2 inh confirm: confirmation of human GRK2 inhibitors displacing RNA aptamer. shares compounds with GRK2 aptamer HTS. bead-bound GRK2, FAM-aptamer displacement, flow cytometry. aptamer displacement, % at 10 µM. 4% of 2,000 active. AID 504451;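 active = aptamer displacement above 40%, near three times the noise of non-fluorescent compounds, on plates passing quality checks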;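 note: negative values mostly reflect intrinsic compound fluorescence rather than true enhancement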
FAM quench CP1: counter-screen for GRK2 aptamer inhibitors: fluorescent aptamer quenchers. shares compounds with GRK2 aptamer HTS. Carboxyfluorescein RNA aptamer on beads, flow cytometry quenching; active compounds read low. fluorescence response (% of DMSO), % at 10 µM. 2,000 tested, under 10 active. AID 504580;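 active = compounds that quench the bead-bound fluorescent RNA probe, cutting fluorescence to under half of the solvent control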;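 note: counterscreen run without GRK2 so only probe quenching by compound is measured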
* hit, by the source's call; · = not tested or not shown.

SMILES | Beta2AR agonist | NTR1 agonist | GRK2 aptamer HTS | Arrestin-AP2 inh | Lipid droplet | TAG inh | GRK2 inh confirm | FAM quench CP1
C=CCNC(=S)NC1CC(C)(C)NC(C)(C)C1 | -6 | -2 | 0 | 1 | -2 | · | · | ·
CC(C)Cn1c(N)c(C(=O)COC(=O)c2cc(-c3ccccc3)nc3ccccc23)c(=O)n(C)c1=O | 5 | -3 | 0 | 13 | 17 | 4 | · | ·
Nc1ncnc2c1ncn2[C@@H]1O[C@H](COP(=O)(O)O)[C@@H](O)[C@H]1O | 3 | 2 | 1 | 8 | -2 | -6 | · | ·
Oc1c(C=C2N=c3ccccc3=N2)sc(=S)n1-c1ccc(F)cc1 | -2 | 3 | 29 | 18 | 9 | -12 | · | ·
COC(=O)C(Cc1c[nH]c2ccccc12)NC(=O)c1ccc2nc[nH]c2c1 (configuration not stated) | 2 | 1 | · | -7 | · | 4 | · | ·
Cc1ccc(-c2csc3ncn(CC#N)c(=O)c23)cc1C | 0 | 2 | 86* | 10 | -65 | 21 | -1 | 93
CN(C)S(=O)(=O)c1ccc(Nc2ccc(-c3ccc4c(c3)OCCO4)nn2)cc1 | 0 | 2 | 1 | -3 | · | · | · | ·
CCOC(=O)c1c(C)[nH]c(C(=O)OC(C)C(=O)NC2(C#N)CCCCC2)c1C (configuration not stated) | · | · | · | · | · | -12 | · | ·
O=C(COc1ccc(Cl)cc1Cl)Nc1cccc(-c2ccc(N3CCOCC3)nn2)c1 | 6 | 1 | · | -2 | · | 19 | -2 | 93
O=C(O)Cc1sc(-c2ccccc2)nc1-c1ccccc1 | 3 | -1 | 0 | 0 | · | -6 | · | ·
CC(=O)Nc1ccc(NC(=O)CSc2ncc(C(=O)Nc3ccc(F)cc3)c(=O)n2C)cc1 | 1 | 2 | 2 | 22 | · | 0 | · | ·
Cn1c(-c2ccc3nc(N)sc3c2)nc2cc(N)ccc21 | 7 | -1 | 52* | 16 | -10 | 12 | 4 | 96
CC(=Nc1ccccc1)C1=C(O)CC(C)(C)CC1=O | -8 | 2 | 0 | -5 | -2 | · | · | ·
COc1ccc(N(Cc2cc3cccc(C)c3[nH]c2=O)C(=O)C2CCCO2)cc1 (configuration not stated) | 4 | 1 | 3 | -19 | 14 | 1 | · | ·
Cc1cc(C)c(C(=O)Nc2ccc(S(=O)(=O)Nc3onc(C)c3C)cc2)c(C)c1 | -5 | 6 | 37 | -3 | 8 | 7 | -5 | 98
CC(=O)N1CCN(S(=O)(=O)c2cccc(C(=O)NC3CCCC3)c2)CC1 | -8 | -1 | 4 | -19 | · | -8 | · | ·
Cc1ccc(C(=O)Nc2cccc(Oc3ccccc3)c2)o1 | -9 | 0 | 0 | -3 | -4 | · | · | ·
O=C(O)CCn1c(CO)nc2ccccc21 | -1 | 0 | 0 | -3 | -1 | 2 | · | ·
Cc1ccc(CN2CCN(CC(C)C)C(CCO)C2)s1 (configuration not stated) | 4 | -1 | 97* | -6 | -3 | 5 | -1 | 98
CCOc1ccc(S(=O)(=O)NCCC(=O)NCCc2ccc(OCC)c(OCC)c2)cc1 | -7 | -1 | 0 | -7 | · | 39 | · | ·
CCOC(=O)C(C)Oc1cccc2c(=O)n(CC(=O)Nc3ccc4c(c3)OCCO4)ccc12 (configuration not stated) | 14 | 0 | 0 | · | · | 10 | · | ·
CC1CN(C(=O)c2cc(-c3ccc(Cl)s3)nc3ccccc23)CC(C)O1 (configuration not stated) | -12 | 2 | 0 | 33 | · | 10 | · | ·
O=C(COc1cc(Cl)c(Cl)cc1Cl)N1CCN(c2ccccn2)CC1 | -16 | · | 95* | -8 | -7 | · | -2 | 95
COc1ccc(NC(=O)CN2C(=O)NC(c3ccccc3)(c3ccccc3)C2=O)cc1 | 2 | 3 | 0 | 0 | -6 | · | · | ·
COc1cccc(N2CC(C(=O)Nc3ccc(C(=O)OC(C)C)cc3)CC2=O)c1 (configuration not stated) | 1 | 1 | 73* | -3 | 3 | · | 1 | 101

From PubChem BioAssay
